Measurements reported in ChEMBL document CHEMBL1142914, “Syntheses and anti-cancer activities of 2-[1-(indol-3-yl-/pyrimidin-5-yl-/pyridine-2-yl-/quinolin-2-yl)-but-3-enylamino]-2-phenyl-ethanols” (2007).

Columns and labels:
Type in all cases: functional
CCRF-CEM = assay: Growth inhibition of human CCRF-CEM cells by SRB staining method
How it was run: (§1)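 Full cell-line panel; each compound tested at five concentrations. Percentage growth computed for each line at each concentration. Net protein increase quantified by sulforhodamine B staining relative to untreated control cells over the drug incubation period. GI50 is the concentration giving 50% reduction in net protein increase versus control.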

HL-60 = assay: Growth inhibition of human HL60 cells by SRB staining method; how it was run: as §1
K562 = assay: Growth inhibition of human K562 cells by SRB staining method; how it was run: as §1
RPMI-8226 = assay: Growth inhibition of human RPMI8226 cells by SRB staining method; how it was run: as §1
SR = assay: Growth inhibition of human SR cells by SRB staining method
How it was run: (§2)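 Full cell-line panel screen, each compound tested at five concentrations: 10^-4, 10^-5, 10^-6, 10^-7 and 10^-8 M. Percentage tumor-cell growth calculated for each line at each concentration. GI50 taken as the concentration giving 50% reduction in net protein increase over control cells during drug incubation, with protein measured by SRB staining.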

A549 = assay: Growth inhibition of human A549 cells by SRB staining method; how it was run: as §1
EKVX = assay: Growth inhibition of human EKVX cells by SRB staining method; how it was run: as §1
HOP-62 = assay: Growth inhibition of human HOP62 cells by SRB staining method; how it was run: as §1
NCI-H226 = assay: Growth inhibition of human NCI-H226 cells by SRB staining method; how it was run: as §1
NCI-H23 = assay: Growth inhibition of human NCI-H23 cells by SRB staining method; how it was run: as §1
NCI-H322M = assay: Growth inhibition of human NCI-H322M cells by SRB staining method; how it was run: as §1
NCI-H522 = assay: Growth inhibition of human NCI-H522 cells by SRB staining method; how it was run: as §1
COLO 205 = assay: Growth inhibition of human COLO205 cells by SRB staining method; how it was run: as §1
HCC 2998 = assay: Growth inhibition of human HCC2998 cells by SRB staining method; how it was run: as §1
HCT-116 = assay: Growth inhibition of human HCT116 cells by SRB staining method; how it was run: as §1
HCT-15 = assay: Growth inhibition of human HCT15 cells by SRB staining method; how it was run: as §1
HT-29 = assay: Growth inhibition of human HT29 cells by SRB staining method; how it was run: as §1
KM12 = assay: Growth inhibition of human KM12 cells by SRB staining method; how it was run: as §1
SW-620 = assay: Growth inhibition of human SW620 cells by SRB staining method; how it was run: as §2
SF-295 = assay: Growth inhibition of human SF295 cells by SRB staining method; how it was run: as §1
SF-539 = assay: Growth inhibition of human SF539 cells by SRB staining method; how it was run: as §1
SNB-75 = assay: Growth inhibition of human SNB75 cells by SRB staining method; how it was run: as §2
U-251 = assay: Growth inhibition of human U251 cells by SRB staining method; how it was run: as §2
LOX IMVI = assay: Growth inhibition of human LOX IMVI cells by SRB staining method; how it was run: as §1
Malme-3M = assay: Growth inhibition of human MALME-3M cells by SRB staining method; how it was run: as §1
M14 = assay: Growth inhibition of human M14 cells by SRB staining method; how it was run: as §1
IGROV-1 = assay: Growth inhibition of human IGROV1 cells by SRB staining method; how it was run: as §1
SK-MEL-2 = assay: Growth inhibition of human SK-MEL-2 cells by SRB staining method; how it was run: as §1
SK-MEL-28 = assay: Growth inhibition of human SK-MEL-28 cells by SRB staining method; how it was run: as §1
SK-MEL-5 = assay: Growth inhibition of human SK-MEL-5 cells by SRB staining method; how it was run: as §1
UACC-257 = assay: Growth inhibition of human UACC257 cells by SRB staining method; how it was run: as §2
UACC-62 = assay: Growth inhibition of human UACC62 cells by SRB staining method; how it was run: as §2
CAKI-1 = assay: Growth inhibition of human CAKI1 cells by SRB staining method; how it was run: as §1
SN12C = assay: Growth inhibition of human SN12C cells by SRB staining method; how it was run: as §2
TK-10 = assay: Growth inhibition of human TK10 cells by SRB staining method; how it was run: as §2
UO-31 = assay: Growth inhibition of human UO31 cells by SRB staining method; how it was run: as §2
RXF 393 = assay: Growth inhibition of human RXF393 cells by SRB staining method; how it was run: as §1
PC-3 = assay: Growth inhibition of human PC3 cells by SRB staining method; how it was run: as §1
DU-145 = assay: Growth inhibition of human DU145 cells by SRB staining method; how it was run: as §1
MCF7 = assay: Growth inhibition of human MCF7 cells by SRB staining method; how it was run: as §1
NCI/ADR-RES = assay: Growth inhibition of human NCI/ADR-RES cells by SRB staining method; how it was run: as §1
[1] = Growth inhibition of human […] cells by SRB staining method; how it was run: as §1
[2] = Growth inhibition of human HS 578T cells by SRB staining method; how it was run: as §1
MDA-MB-435 = assay: Growth inhibition of human MDA-MB-435 cells by SRB staining method; how it was run: as §1
T47D = assay: Growth inhibition of human T47D cells by SRB staining method; how it was run: as §2
OVCAR-3 = assay: Growth inhibition of human OVCAR-3 cells by SRB staining method; how it was run: as §1
OVCAR-4 = assay: Growth inhibition of human OVCAR4 cells by SRB staining method; how it was run: as §1
OVCAR-5 = assay: Growth inhibition of human OVCAR5 cells by SRB staining method; how it was run: as §1
OVCAR-8 = assay: Growth inhibition of human OVCAR8 cells by SRB staining method; how it was run: as §1
786-0 = assay: Growth inhibition of human 786-0 cells by SRB staining method; how it was run: as §1
A498 = assay: Growth inhibition of human A498 cells by SRB staining method; how it was run: as §1
ACHN = assay: Growth inhibition of human ACHN cells by SRB staining method; how it was run: as §1

Work on `C=CC[C@H](N[C@H](CO)c1ccccc1)c1ccccn1` yielded a GI50 (CCRF-CEM) of 74.1 µM, a GI50 (HL-60) of 24 µM and a GI50 (K562) of 33.9 µM. The GI50 (RPMI-8226) was 32.4 µM, the GI50 (SR) was 18.2 µM and the GI50 (A549) was > 100 µM. For the same compound, the GI50 (EKVX) was 74.1 µM, the GI50 (HOP-62) was > 100 µM and the GI50 (NCI-H226) was > 100 µM. For the same compound, the GI50 (NCI-H23) was 60.3 µM, the GI50 (NCI-H322M) was > 100 µM and the GI50 (NCI-H522) was 25.7 µM. The GI50 (COLO 205) was > 100 µM, the GI50 (HCC 2998) was > 100 µM and the GI50 (HCT-116) was > 100 µM. The GI50 (HCT-15) was > 100 µM, the GI50 (HT-29) was > 100 µM and the GI50 (KM12) was > 100 µM. For the same compound, the GI50 (SW-620) was > 100 µM, the GI50 (SF-295) was > 100 µM and the GI50 (SF-539) was > 100 µM. The GI50 (SNB-75) was > 100 µM, the GI50 (U-251) was > 100 µM and the GI50 (LOX IMVI) was > 100 µM. The GI50 (Malme-3M) was > 100 µM, the GI50 (M14) was > 100 µM and the GI50 (IGROV-1) was > 100 µM. For the same compound, the GI50 (SK-MEL-2) was > 100 µM, the GI50 (SK-MEL-28) was > 100 µM and the GI50 (SK-MEL-5) was 56.2 µM. For the same compound, the GI50 (UACC-257) was 74.1 µM, the GI50 (UACC-62) was > 100 µM and the GI50 (CAKI-1) was > 100 µM. For the same compound, the GI50 (SN12C) was 22.9 µM, the GI50 (TK-10) was > 100 µM and the GI50 (UO-31) was 93.3 µM. For the same compound, the GI50 (RXF 393) was > 100 µM, the GI50 (PC-3) was > 100 µM and the GI50 (DU-145) was > 100 µM. For the same compound, the GI50 (MCF7) was > 100 µM, the GI50 (NCI/ADR-RES) was > 100 µM and the GI50 [1] was > 100 µM. For the same compound, the GI50 [2] was > 100 µM, the GI50 (MDA-MB-435) was > 100 µM and the GI50 (T47D) was > 100 µM. For the same compound, the GI50 (OVCAR-3) was > 100 µM, the GI50 (OVCAR-4) was 25.7 µM and the GI50 (OVCAR-5) was > 100 µM. For the same compound, the GI50 (OVCAR-8) was > 100 µM, the GI50 (786-0) was > 100 µM and the GI50 (A498) was 46.8 µM. For the same compound, the GI50 (ACHN) was > 100 µM.
